Source: PubChem BioAssay AID652260 (The Scripps Research Institute Molecular Screening Center, 2013)
The campaign covered roughly 3,500 compounds. About 1,000 (29%) were called active. Only a sample is shown. Unmarked numbers belong to inactive results.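 Rule for the calls: active = activation above its plate's cutoff, the mean activation of tested wells plus 3 SD (cut at about 7.9% in these data); inactive = the rest.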

test: SMARCA2 (BRM) function activators, confirmation, cell-based, luminescence, triplicate (AID 652260); details: MG213 cells, MMTV-luciferase with dexamethasone, overnight, at 9.1 µM, hits give high values, DMSO wells 0%, reference activator 100%, MG213 cells expressing E1A, Rb sequestered
Summary of the method: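 Assay system: MG213 MMTV-luciferase reporter cells; Quantity: 600 cells in each well; Incubation: compound exposure 24 h at 37 °C after 1-day dexamethasone priming; Read-out basis: % activation relative to DMSO and positive-control wells; Measured by: OneGlo luminescence, 15 min room-temperature incubation; Benchmarks: DMSO wells as low control, reference activator compound as high.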

Structure (SMILES) | activation
CC(=O)Oc1ccc(C(=O)Nc2nccs2)cc1 | 6.25%
O=c1c2c(nc3n1CCCCC3)sc1c(O)cccc12 | 15.2% (active)
COc1ccc(-c2cc(-c3ccc(N)cc3)nc(N)c2C#N)cc1OC | -1.93%
O=C(Nc1cc(=O)[nH]c2ncnn12)c1ccccc1Cl | 3.68%
Cc1cc(C(=O)NNC(=S)Nc2ccccc2C)cs1 | 3.37%
CCC(C)N(C)C1CCN(C(=S)Nc2ccc(OC)cc2)CC1 (stereo not drawn) | 1.96%
Cc1ccccc1C1=N/C(=C/c2cccnc2)C(=O)O1 | 0.02%
O=C(c1cccs1)C1C(c2ccc(Br)cc2)NC(=S)NC1(O)C(F)(F)F (stereo not drawn) | 5.35%
CCc1c(C)c2ccc(OC3CCCCC3=O)cc2oc1=O (stereo not drawn) | 12.2% (active)
O=C(Nc1ccc(NC(=O)c2cccs2)cn1)c1ccco1 | 2.8%
CCNC(=S)N1CCN(c2ncccn2)CC1 | -2.06%
CCOC(=O)c1c(C)[nH]c(C2=NNC(=NC(C)COC)SC2)c1C (stereo not drawn) | 10.6% (active)
CC(C)CCNC(=O)c1ccc2c(Cl)c3c(nc2c1)CCC3 | 2.09%
CN(C)S(=O)(=O)c1ccc2oc(SCC(=O)Nc3ccccc3F)nc2c1 | 7.95% (active)
O=C(CSc1nc2ccccc2[nH]1)c1cccs1 | 2.82%
Cc1ccc(C(=O)Nc2nc3ccc(Cl)cc3s2)o1 | 3.69%
COc1ccc(Cn2c(C)c(C)c(C#N)c2NC(=O)Nc2ccc(F)cc2)cc1 | 4.61%
CC(C)C[C@H]1CNC(=O)C(=O)N1C[C@H]1CCCN1C[C@H](Cc1ccc(O)cc1)N1C[C@H](CC(C)C)N(CC2CCCCCC2)C(=O)C1=O | -0.79%
COC(=O)C1C(=O)c2c([nH]c(C(=O)OCCSC)c2C)CC1C (stereo not drawn) | 6.36%
CCN(CC)C(=O)CSc1nnc(-c2cccc(OC)c2)o1 | 8.07% (active)
COc1ccc(C(=O)Nc2ccc3c(c2)OCO3)cc1OC | 7.86% (active)
Cc1nc(-c2nnc(SCC(=O)Nc3cc(C(F)(F)F)cc(C(F)(F)F)c3)n2C)cs1 | -3.07%
COc1ccc(/C(N)=N/OC(=O)Oc2ccccc2)cc1 | -2.89%
O=C(Nc1ccc2c(c1)CCC2)c1ccc(Br)s1 | 10.8% (active)
Cn1sc(=O)c2cc(S(=O)(=O)NC3CC3)ccc21 | -1.88%

Structure (SMILES) | activation
COc1cccc(C(=O)Nc2nc3ccc(S(C)(=O)=O)cc3s2)c1 | 2.8%
C=CC(=O)OCCOCCOCCOCCOC(=O)C=C | 7.95% (active)
COc1ccc(/C=C/C(=O)Nc2ccc(C34CC5CC(CC(O)(C5)C3)C4)cc2)cc1OC | 15.3% (active)
Cc1ccsc1C(=O)N/N=C/c1ccc([N+](=O)[O-])cc1 | 6.1%
C=C1C(=O)[C@]23C[C@H]1CCC2[C@@]1(C)C(C[C@@H]3O)[C@](C)(C(=O)O)CC[C@@H]1O (stereo partly drawn) | 28.4% (active)
O=[N+]([O-])c1ccc2c(c1)Nc1nc3ccccc3nc1N2 | 24.9% (active)
N#Cc1ccccc1NC(=O)c1cccc(COc2ccc(Cl)cc2Cl)c1 | 4.05%
Cc1cc(C)nc(Nc2n[nH]c(-c3ccccc3N)n2)n1 | 5.41%
Cc1ccc(-n2c(SCC(=O)N3CCC(C(=O)O)CC3)nc3ccccc3c2=O)cc1C | 4.21%
COCn1c(COc2ccccc2)nc2ccccc21 | 8.62% (active)
CC(C)(C)C(=O)CSc1nc2ccccc2o1 | 6.81%
COc1ccc(CC2c3cc(OC)c(OC)cc3CC[N+]2(C)CCC(=O)OCCCCCOC(=O)CC[N+]2(C)CCc3cc(OC)c(OC)cc3C2Cc2ccc(OC)c(OC)c2)cc1OC (stereo not drawn) | 8.77% (active)
COc1ccc2nc(/N=C(\N)NC(=O)Nc3ccccc3)nc(C)c2c1 | 2.85%
CN(C)c1nc(=Nc2cccc(Cl)c2)ss1 | -15.3%
CC(=O)Nc1ccc(Nc2c3ccccc3nc3ccccc23)cc1 | 43% (active)
CC(=O)c1ccc(NC(=O)c2sc3nc4n(c(=O)c3c2C)CCCCC4)cc1 | -0.4%
CCOC(=O)c1sc2nc(CSc3ccccc3)[nH]c(=O)c2c1C | -0.16%
Cc1ccc(Nc2nc(Cl)c(C=O)s2)cc1 | -3.27%
COC(=O)Cc1nnn2c1[C@H](C)[C@H](c1ccccc1[N+](=O)[O-])OCC2 | 0.13%
O=C(Cn1ncc(N2CCCC2)c(Br)c1=O)c1ccc(Cl)cc1 | 3.52%
CCC(=O)Nc1ccc2nn(-c3ccc(F)cc3)nc2c1 | 11.7% (active)
O=C(c1cc(-c2ccccc2O)on1)N1CCCC1 | 1.4%
Cc1cc(C)c2nc3nc(C)cc(C)c3c(N)c2c1 | 60% (active)
CCOC(=O)C(C)n1cnc2c(nnn2-c2cccc(OC)c2)c1=O (stereo not drawn) | 4.29%
O=C(OCC(=O)c1cccs1)C1=COCCO1 | 8.33% (active)

Structure (SMILES) | activation
CCOc1cccc2c1OC1(CCCCC1)N1N=C(c3cccnc3)CC21 (stereo not drawn) | 2.8%
COc1ccc(C(=O)NC2=NCCS2)c(OC)c1 | 10.5% (active)
O=C(c1cc(-c2ccc(O)cc2)on1)N1CCOCC1 | 7.73%
COc1ccc(OCCCC(=O)NCCc2ccccc2)cc1 | 1.28%
Cc1ccc(N/C=C/C(=O)c2ccccc2)cc1C | 0.64%
COC(=O)c1sc(-c2ccc(C(C)(C)C)cc2)cc1NC(=O)/C=C/C(=O)O | -3.23%
CN(C)C(CNC(=O)c1ccc(OCc2cn3ccccc3n2)cc1)c1ccco1 (stereo not drawn) | 2.21%
COc1ccc(C(CNC(=O)c2ccc(S(=O)(=O)Nc3ccccc3F)cc2)N(C)C)cc1 (stereo not drawn) | 0.35%
CCCCc1ccc(NC(=S)N2CCCC(CO)C2)cc1 (stereo not drawn) | 6.12%
Cc1cccc(-n2c(O)c(C=Nc3ccccc3N)c(=O)[nH]c2=O)c1 | 11.1% (active)
CCCCNC(=O)C1CCC(CNS(=O)(=O)c2ccc(NC(C)=O)cc2)CC1 (stereo not drawn) | -3.14%
Cn1c2ccc(F)cc2c2nnc(NN)nc21 | -1.11%
Cc1ccnc(Nc2nc3ccccc3s2)n1 | 10% (active)
COCC1CCN(C(=O)C2CCC(=O)N(Cc3cccc(C(F)(F)F)c3)C2)CC1 (stereo not drawn) | 2.05%
Cn1cc(/C=C/C(=O)N2CCCC(C(=O)c3ccc(C(F)(F)F)cc3)C2)cn1 (stereo not drawn) | 1.67%
COc1cc(CN2CCC(C(N)=O)CC2)ccc1OCc1ccccc1 | 13% (active)
CCCCCCOC(=O)NCC(O)c1ccccc1 (stereo not drawn) | 12.4% (active)
Cn1c(-c2ccc(F)cc2)cc2onc(-c3ccccc3Cl)c2c1=O | -3.34%
Cc1ccccc1C#CC1=CC(=O)CC(C)(C)C1 | 1%
CC(C)c1ccc(NC(=S)NC2CC3C=CC2C3)cc1 (stereo not drawn) | 6.89%
O=C(O)c1cccc(N=NN2CCCCCC2)c1 | 12.5% (active)
COCC(C)n1c(SCc2ccc(C(=O)OC)o2)nc2ccccc2c1=O (stereo not drawn) | 0.09%
O=C(NCC1CCCO1)c1cc2c(s1)CCCC2 (stereo not drawn) | 11% (active)
Fc1ccc(CNc2nc3ccccc3n3nnnc23)cc1 | 1.53%
CCOC(=O)Nc1ccc(NC(=O)OCC)cc1 | -0.46%

Structure (SMILES) | activation
COC(=O)c1ccc(/C=C2/C(=O)Oc3ccccc32)cc1 | -2.13%
O=C(Nc1cccc([N+](=O)[O-])c1)N1CCc2ccccc2C1 | 5.56%
Cc1ccc(O)c(CNc2nc3ccccc3n2C)c1 | 9.22% (active)
COc1cc(/C=N/NC(=O)c2ccccc2)ccc1OS(=O)(=O)c1ccccc1 | 3.32%
Cc1ccc(F)c(NC(=O)CCc2ccccc2)c1 | 5.33%
CC(=O)c1sc(N/N=C\c2ccc(C)cc2)nc1C | 6.84%
COc1cccc(C(=O)Nc2cc3c(cc2Br)OCCCO3)c1 | 9.25% (active)
CC(=O)c1cccc(-c2cnc3c(NC=O)cc(-c4ccc(N5CCN(C)CC5)cc4)cn23)c1 | 16.5% (active)
Cc1ccc(-c2nc3ccc(Br)cn3c2Cc2ccccc2C(F)(F)F)cc1 | 0.37%
O=C(Nc1ccc(F)cc1)c1cc2c(s1)CCCC2 | 9.06% (active)
c1ccc2cc3c(NCCN4CCOCC4)ccnc3cc2c1 | 34.6% (active)
Cc1cc2oc3ccc(NCCC4CCCN4C)cc3c(=O)c2cc1C (stereo not drawn) | 5.48%
O=C(O)c1ccc(COc2c(F)c(F)cc(F)c2F)o1 | -2.71%
Cc1ccc(C(=O)NNC(=O)c2cccs2)cc1 | 1.93%
COc1ccc(/C=N/NC(=O)c2cc(-c3cccc(C)c3)nc3ccccc23)cc1O | 1.04%
COc1ccccc1OCC(=O)O/N=C(\N)c1ccccn1 | 10.6% (active)
Cc1c(NC(=O)CSc2cccc3cccnc23)c(=O)n(-c2ccccc2)n1C | -8.3%
Cc1cc(-n2cnc(-c3cn(C)nc3C)n2)no1 | 3.17%
CC1(C)CC(=O)C=C(NCCCNC2CCCCC2)C1 | -0.17%
Cc1n[nH]c(=O)nc1N/N=C/c1cccs1 | 3.07%
COc1c(O)cc2oc(-c3ccc(O)c(O)c3)cc(=O)c2c1O | 12.6% (active)
FC(F)(F)c1cccc(-c2nc3ccccc3n2C(c2ccccc2)c2nc3ccccc3[nH]2)c1 (stereo not drawn) | 3.9%
O=C(N[C@H]1CC[C@H](CC(=O)N2CCCCC2)O[C@@H]1CO)c1cccc(F)c1 | 0.05%
